Series [1] addresses Baculoviral IAP repeat-containing protein 2 (Homo sapiens) (UniProt Q13490). Kind of series: Antagonist activity at cIAP1-BIR3 domain (unknown origin) assessed as inhibition of interaction with SMAC at 0.01 uM by fluorescence polarization assay relative to control.
Series [2] concerns the target T1, E3 ubiquitin-protein ligase XIAP (Homo sapiens, UniProt P98170). Description: Antagonist activity at full-length FLAG-tagged XIAP (unknown origin) transfected in HEK293 cells assessed as inhibition of interaction with caspase 9 after 2 hrs by immunoprecipitation assay. The series is classed as cell-based.
For series [3], the system named is MDA-MB-231. Description: Antitumor activity against human MDA-MB-231 cells xenografted in Balb/c SCID mouse assessed as tumor growth inhibition at 100 mg/kg, po qd measured every 3 days. It is filed as functional, organism-based. The gist of the method:
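Balb/c scid mice were inoculated s.c. with 5 x 10^6 MDA-MB-231 cells and dosing began when group (n=8) mean tumor volume reached 100 mm³. Arms: 100 mg/kg i.p. b.i.d., 100 mg/kg p.o. q.d., or vehicle. Tumor volume (length x width x width x 0.5) measured every 3 days; body weight recorded daily.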
A general note: Xenograft models place foreign cells or tissue in a host animal.

Series [4] concerns the target T1, E3 ubiquitin-protein ligase XIAP. The settings on record: 0.05 uM.
A further series relates to EVSA-T. Description: cells. The conditions noted are these: Homo sapiens, 72 h.
Series [5] concerns MDA-MB-231. Description: cells. The settings on record: Homo sapiens, MDA-MB-231, 72 h.
For a further series, the system named is HCT-116. Kind of series: cells. The settings on record: Homo sapiens, HCT-116, 72 h.
Series [6] concerns Mus musculus. Kind of series: Reduction of cIAP1 level in human MDA-MB-231 cells xenografted in Balb/c SCID mouse at 100 mg/kg, ip measured after 1 to 6 hrs by Western blot analysis relative to vehicle-treated control. It is filed as functional, organism-based. The gist of the method:
(§1)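 Male Balb/c scid mice bearing MDA-MB-231 tumors received a single 100 mg/kg i.p. dose in 10% DMSO/90% saline (freebase equivalent). Tumors were harvested at 1, 6 and 24 h and snap frozen. Lysates were ground under liquid nitrogen in Triton lysis buffer with NaF/Na3VO4, and equal protein was run on SDS-PAGE. Blots were probed for cIAP1, XIAP, cleaved PARP and cleaved caspase-3, with infrared detection; comparison against vehicle-dosed tumors.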

Series [7] has as its system Mus musculus. Description: Reduction of cIAP1 level in human MDA-MB-231 cells xenografted in Balb/c SCID mouse at 100 mg/kg, ip measured after 1 hr by MSD plate-based method relative to vehicle-treated control. It is filed as functional, organism-based.
The test system of series [8] is Mus musculus. Kind of series: Reduction of cIAP1 level in human MDA-MB-231 cells xenografted in Balb/c SCID mouse at 100 mg/kg, ip measured after 24 hrs by Western blot analysis. The series is classed as functional, organism-based. The gist of the method:
as §1

Series [9] relates to Mus musculus. Description: Reduction of XIAP level in human MDA-MB-231 cells xenografted in Balb/c SCID mouse at 100 mg/kg, ip measured after 1 to 24 hrs by Western blot analysis. It is filed as functional, organism-based. The essentials: as §1
For series [10], the system named is Mus musculus. Kind of series: Increase in cleaved PARP level in human MDA-MB-231 cells xenografted in Balb/c SCID mouse at 100 mg/kg, ip measured after 1 to 24 hrs by Western blot analysis. It is filed as functional, organism-based. The gist of the method: as §1
The test system of series [11] is Mus musculus. Kind of series: Increase in cleaved caspase-3 level in human MDA-MB-231 cells xenografted in Balb/c SCID mouse at 100 mg/kg, ip measured after 1 to 24 hrs by Western blot analysis. It is filed as functional, organism-based. The gist of the method:
as §1

Series [12] relates to MDA-MB-231. Description: Antitumor activity against human MDA-MB-231 cells xenografted in Balb/c SCID mouse assessed as tumor growth inhibition at 100 mg/kg, ip bid measured every 3 days.
The test system of series [13] is Mus musculus. Kind of series: Toxicity in Balb/c SCID mouse xenografted with human MDA-MB-231 cells assessed as effect on body weight at 100 mg/kg, ip bid measured everyday during compound dosing. The conditions noted are these: in vivo.
Series [14] has as its target T1, E3 ubiquitin-protein ligase XIAP. Kind of series: Antagonist activity at XIAP-BIR3 domain (unknown origin) assessed as inhibition of interaction with SMAC at 5 mM by fluorescence polarization assay relative to control. The gist of the method: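 Competitive FP binding of a SMAC-derived fluorescent tracer, AbuRPFK(5&6FAM)-amide (5 nM), to XIAP-BIR3 (20 nM). Compound was tested at 5 mM and equilibrated at room temperature. Polarization was read at ex 485/em 538 nm and reported as percent inhibition, mean of at least two runs.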
A general note: In fluorescence polarisation assays a small probe gives low polarisation when free and higher when bound to something large.

The target of series [15] is Baculoviral IAP repeat-containing protein 2 (Homo sapiens) (UniProt Q13490). Description: Antagonist activity at cIAP1-BIR3 domain (unknown origin) assessed as inhibition of interaction with SMAC at 5 mM by fluorescence polarization assay relative to control. The gist of the method:
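Competitive FP assay: cIAP1-BIR3 (4 nM) with a 2 nM SMAC-derived FAM peptide tracer, AbuRPFK(5&6FAM)-amide. Compound was tested at 5 mM. Polarization was read at ex 485/em 538 nm and expressed as percent inhibition, mean of at least two runs.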

For series [16], the target named is T1, E3 ubiquitin-protein ligase XIAP. Kind of series: Antagonist activity at XIAP-BIR3 domain (unknown origin) assessed as inhibition of interaction with SMAC at 155 uM by fluorescence polarization assay relative to control.
The target is the same in series [17]. Description: Antagonist activity at XIAP-BIR3 domain (unknown origin) assessed as inhibition of interaction with SMAC at 495 uM by fluorescence polarization assay relative to control.
Series [18] shares this target. Kind of series: Antagonist activity at XIAP-BIR3 domain (unknown origin) assessed as inhibition of interaction with SMAC at 1 mM by fluorescence polarization assay relative to control.
Series [19] shares this target. Description: Antagonist activity at XIAP-BIR3 domain (unknown origin) assessed as inhibition of interaction with SMAC at 1000 uM by fluorescence polarization assay relative to control.

The structures appear in SMILES notation. Active and inactive are the calls of the source. No cut-off for these calls is given here.

Baculoviral IAP repeat-containing protein 2 (Homo sapiens), sequence (Q13490 whole entry, the tested form may be a part): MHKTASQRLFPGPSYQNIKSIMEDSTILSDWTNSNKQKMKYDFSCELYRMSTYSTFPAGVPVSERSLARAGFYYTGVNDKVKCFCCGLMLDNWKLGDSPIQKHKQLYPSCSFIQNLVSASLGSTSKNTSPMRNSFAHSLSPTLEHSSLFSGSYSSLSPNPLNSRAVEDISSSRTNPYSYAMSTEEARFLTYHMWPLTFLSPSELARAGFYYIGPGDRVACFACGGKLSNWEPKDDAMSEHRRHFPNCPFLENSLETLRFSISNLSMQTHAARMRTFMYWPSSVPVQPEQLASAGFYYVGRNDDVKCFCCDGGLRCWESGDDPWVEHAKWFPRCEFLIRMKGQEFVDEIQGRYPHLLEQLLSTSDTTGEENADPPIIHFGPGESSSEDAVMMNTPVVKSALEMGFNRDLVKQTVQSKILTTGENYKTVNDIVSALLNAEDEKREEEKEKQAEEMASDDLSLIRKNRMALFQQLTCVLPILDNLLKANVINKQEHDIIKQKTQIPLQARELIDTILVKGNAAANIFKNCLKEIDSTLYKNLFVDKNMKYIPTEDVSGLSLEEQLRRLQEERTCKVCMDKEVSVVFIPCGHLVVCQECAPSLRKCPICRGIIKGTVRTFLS
T1 sequence (P98170 whole entry): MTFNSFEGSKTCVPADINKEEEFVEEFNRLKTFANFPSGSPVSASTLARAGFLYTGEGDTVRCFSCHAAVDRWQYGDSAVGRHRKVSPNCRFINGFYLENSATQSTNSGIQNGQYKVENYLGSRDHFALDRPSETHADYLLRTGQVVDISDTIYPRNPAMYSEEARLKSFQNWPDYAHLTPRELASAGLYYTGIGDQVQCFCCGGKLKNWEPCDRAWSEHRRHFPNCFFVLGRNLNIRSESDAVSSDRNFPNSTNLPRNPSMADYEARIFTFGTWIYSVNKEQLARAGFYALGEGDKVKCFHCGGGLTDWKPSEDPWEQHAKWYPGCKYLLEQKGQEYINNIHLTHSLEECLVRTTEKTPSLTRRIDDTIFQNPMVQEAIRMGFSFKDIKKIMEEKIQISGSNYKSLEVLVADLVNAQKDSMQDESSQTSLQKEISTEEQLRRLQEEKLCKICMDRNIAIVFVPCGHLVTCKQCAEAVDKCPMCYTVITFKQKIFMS

As a reminder, the inhibition is the drop in the measured response relative to a control, in per cent. One may read the EC50 as the concentration that produces a half-maximal response. With `CN[C@@H](C)C(=O)N[C@H]1CN(C(=O)CC(C)C)CC[C@H]2CC[C@@H](C(=O)NC(c3ccccc3)c3ccccc3)N2C1=O` [XEVINAPANT], the inhibition is 98% in series [1] and 70% in series [4]. For the same molecule, the EC50 in series [2] is 34 nM; in the series on EVSA-T it was 2.1 nM; with MDA-MB-231 [5], 19 nM; in the series on HCT-116, greater than 10000 nM. Also, the TGI entry in the series on MDA-MB-231 [3] was “Active”.

Turning to `COC[C@H]1CN[C@H](C)CN1CC(=O)N1CC(C)(C)c2cnc(Cc3ccccc3)cc21`, the outcome in the series on Mus musculus [6], in the series on Mus musculus [7], in the series with Mus musculus [10] and in the series on Mus musculus [11] was Active. The result in the series with Mus musculus [8] and in the series with Mus musculus [9] was inactive. Further, the EC50 is 100 nM in the series with EVSA-T, 590 nM in the series with MDA-MB-231 [5] and greater than 10000 nM in the series with HCT-116. Besides, in the series on MDA-MB-231 [12], the TGI result is “Active”. Also, in the series with Mus musculus [13], the Activity result was “Non-toxic”.

Regarding `O=C(CN1CCNCC1)N1CCCCC1`, the inhibition in series [14] was determined as 38%; in series [15] it was 16%.

Consider `COc1ccc2c(c1)N(C(=O)CN1CCN[C@H](C)C1)CC2`, for which the inhibition in series [16] came out at 49%.

As to `Brc1cnn(C2CCNCC2)c1`, the results for the inhibition in series [14] and in series [15] were 33% and 55%, respectively.

For the molecule `C[C@@H]1CN(CC(=O)N2CCc3ccccc32)CCN1`, in [17], the inhibition was determined as 52%.

As to `C[C@@H]1CN(CC(=O)N2CCc3ccc(N)cc32)CCN1`, the inhibition in series [18] and in [19] was 56% in each case.

Values taken from ChEMBL document CHEMBL3600342, “Fragment-Based Drug Discovery Targeting Inhibitor of Apoptosis Proteins: Discovery of a Non-Alanine Lead Series with Dual Activity Against cIAP1 and XIAP” (J Med Chem, 2015).
